Values after ≈ are worked out from the molar mass of the structure shown. Active and inactive are the calls of the source. The rule behind the calls is not given here.
How the values were obtained:
OVXF1023 cell line = assay: In vitro cytotoxicity against human tumor xenograft OVXF1023 ovarian adenocarcinoma; assay type: functional
Outline: (§1)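 Double-layer soft-agar clonogenic assay. Tumor cells come from human tumor xenografts serially passaged in nude mice. Cells are dispersed with collagenase 0.05%, DNase 0.07% and hyaluronidase 0.1% (37 °C, 30 min), sieved, and viability is checked by trypan blue. 20 000–200 000 cells go in 0.4% agar over a 0.7% agar base in IMDM with 20% FCS. Drug is overlaid continuously for at least 1 week.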

LXFS538 = assay: In vitro cytotoxicity against human tumor xenograft LXFS 538 small cell lung carcinoma; assay type: functional; outline: as §1
[1] = target: T1, M-phase inducer phosphatase 1 (Homo sapiens, UniProt P30304); assay: Inhibition of Cell division cycle 25 (Cdc25) phosphatase
T1 sequence (P30304 whole entry): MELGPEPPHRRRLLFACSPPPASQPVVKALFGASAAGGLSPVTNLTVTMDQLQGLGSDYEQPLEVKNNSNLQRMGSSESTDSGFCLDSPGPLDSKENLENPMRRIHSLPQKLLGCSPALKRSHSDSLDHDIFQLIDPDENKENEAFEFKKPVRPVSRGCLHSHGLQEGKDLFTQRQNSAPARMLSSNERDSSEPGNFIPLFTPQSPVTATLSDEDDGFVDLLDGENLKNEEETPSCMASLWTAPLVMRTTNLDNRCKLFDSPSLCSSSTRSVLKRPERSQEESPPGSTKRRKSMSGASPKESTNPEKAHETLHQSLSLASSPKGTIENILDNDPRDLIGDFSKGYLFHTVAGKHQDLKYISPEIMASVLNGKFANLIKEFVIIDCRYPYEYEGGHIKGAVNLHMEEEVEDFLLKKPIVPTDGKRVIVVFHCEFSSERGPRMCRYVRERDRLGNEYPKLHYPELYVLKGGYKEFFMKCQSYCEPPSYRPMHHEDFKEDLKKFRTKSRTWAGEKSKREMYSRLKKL
Outline: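 Enzyme is GST-human cdc25A fusion expressed in E. coli and purified on glutathione-agarose. Enzyme and DTT in Tris buffer are preincubated 15 min at 37 °C. The reaction starts with p-nitrophenyl phosphate (500 mM stock) and runs 60 min at 37 °C. Absorbance is read at 405 nm, and the no-enzyme blank is subtracted.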

LXFL 529 = assay: In vitro cytotoxicity against human tumor xenograft LXFL 529 Nonsmall cell lung carcinoma; assay type: functional; outline: as §1
[2] = In vitro cytotoxic effect in 3 of 6 human tumor xenografts, LXFS, MEXF and RXF; assay type: functional; outline: as §1
MEXF989 = assay: In vitro cytotoxicity against human tumor xenograft MEXF 989 melanoma; assay type: functional; outline: as §1
RXF 423 = assay: In vitro cytotoxicity against human tumor xenograft RXF 423 renal cancer; assay type: functional; outline: as §1
CXF1103 = assay: In vitro cytotoxicity against human tumor xenograft CXF 1103 colorectal adenocarcinoma; assay type: functional; outline: as §1
LXFL 529/ LXFS 538 = assay: In vitro cytotoxicity in nonsmall cell lung carcinoma cell line LXFL 529 and small cell lung carcinoma cell line LXFS 538 human tumor xenografts.; assay type: functional; outline: as §1
[3] = In vitro cytotoxic effect in 2 of 6 human tumor xenografts, LXFS and RXF; assay type: functional; outline: as §1
[4] = In vitro cytotoxic effect in 1 of 6 human tumor xenografts, RXF; assay type: functional; outline: as §1
[5] = system: panel of six human tumor xenografts (Homo sapiens); assay: In vitro cytotoxicity in six human tumor xenografts.
[6] = In vitro cytotoxic effect in 1 of 6 human tumor xenografts, LXFS; assay type: functional; outline: as §1
[7] = In vitro cytotoxic effect in 2 of 6 human tumor xenografts, LXFL and LXFS; assay type: functional; outline: as §1
[8] = In vitro cytotoxic effect in 2 of 6 human tumor xenografts, LXFE and RXF; assay type: functional; details: in the assay text read “LXFL” for “LXFE”; outline: as §1
[9] = In vitro cytotoxic effect in 4 of 6 human tumor xenografts, LXFL, LXFS, MEXF and OVXF; assay type: functional; outline: as §1
[10] = target: Cyclin-dependent kinase 1 (starfish); assay: Inhibition of Cell division cycle 2 (cdc2) kinase
[11] = In vitro cytotoxic effect in 0 of 6 human tumor xenografts; assay type: functional; outline: as §1

SMILES	IC50 [1]	IC70 (OVXF1023 cell line)	IC70 (LXFS538)	IC70 (LXFL 529)	IC70 (MEXF989)	IC70 (RXF 423)	IC70 (CXF1103)	Mean IC70 (LXFL 529/ LXFS 538)	Mean IC70 [5]	other results
CCCCCCCCCCCCCCCCOCCOP(=O)([O-])OCC[N+]1(C)CCOCC1	1000 µM	> 10 µg/mL	5.12 µg/mL (≈ 10.4 µM)	10.4 µg/mL (≈ 21 µM)	8.76 µg/mL (≈ 17.7 µM)	4.76 µg/mL (≈ 9.64 µM)	> 10 µg/mL	7.8 µg/mL		Cytotoxicity [2]: Weak activity
CCCCCCCCCCCCOP(=O)([O-])OCC[N+]1(C)CCCCC1	> 1000 µM								>10 µg/mL	Cytotoxicity [6]: Weak activity
CCCCCCCCCCCCCCCCOCCOP(=O)([O-])OCC[N+]1(C)CCCCC1	100 µM	> 10 µg/mL	4.54 µg/mL (≈ 9.23 µM)	5.38 µg/mL (≈ 10.9 µM)	> 10 µg/mL	10 µg/mL (≈ 20.3 µM)	> 10 µg/mL	7.9 µg/mL		Cytotoxicity [7]: Weak activity
CCCCCCCCCCCCCCCCOP(=O)([O-])OCC[N+](C)(C)C [MILTEFOSINE]	25 µM	> 10 µg/mL	> 10 µg/mL	9.57 µg/mL (≈ 23.5 µM)	> 10 µg/mL	2.75 µg/mL (≈ 6.76 µM)	> 10 µg/mL		8 µg/mL	Cytotoxicity [8]: Weak activity
CCCCCCCCCCCCCCCCOP(=O)([O-])OCC[N+]1(C)CCCCC1	460 µM	7.8 µg/mL (≈ 17.4 µM)	1.9 µg/mL (≈ 4.23 µM)	4.33 µg/mL (≈ 9.67 µM)	4.64 µg/mL (≈ 10.4 µM)	10 µg/mL (≈ 22.3 µM)	> 10 µg/mL		5.6 µg/mL	Cytotoxicity [9]: Weak activity
CCCCCCCCCCCCCCOP(=O)([O-])OCC[N+]1(C)CCCCC1	490 µM								>10 µg/mL	IC50 [10]: > 1 mM; NA [11]: inactive
CCCCCCCCCCCCCCOCCOP(=O)([O-])OCC[N+]1(C)CCCCC1	300 µM							>10 µg/mL		Cytotoxicity [6]: Weak activity

Further lines, with some results ahead:

IC50 [1]	SMILES	IC70 (OVXF1023 cell line)	IC70 (LXFS538)	IC70 (LXFL 529)	IC70 (MEXF989)	IC70 (RXF 423)	IC70 (CXF1103)	Mean IC70 (LXFL 529/ LXFS 538)	Mean IC70 [5]	other results
380 µM	CCCCCCCCCCCCCCOCCOP(=O)([O-])OCC[N+]1(C)CCOCC1	> 10 µg/mL	5.85 µg/mL (≈ 12.6 µM)	10 µg/mL (≈ 21.5 µM)	> 10 µg/mL	6.74 µg/mL (≈ 14.5 µM)	> 10 µg/mL	8.6 µg/mL		Cytotoxicity [3]: Weak activity
290 µM	CCCCCCCCCCCCCCOP(=O)([O-])OCC[N+]1(C)CCOCC1								>10 µg/mL	Cytotoxicity [4]: Weak activity
610 µM	CCCCCCCCCCCCOCCOP(=O)([O-])OCC[N+]1(C)CCOCC1							>10 µg/mL		Cytotoxicity [6]: Weak activity
40 µM	CCCCCCCCCCCCCCCCOP(=O)([O-])OCC[N+]1(C)CCOCC1								>10 µg/mL	Cytotoxicity [4]: Weak activity
500 µM	CCCCCCCCCCCCOP(=O)([O-])OCC[N+]1(C)CCOCC1								>10 µg/mL	NA [11]: inactive

Reference: ChEMBL document CHEMBL1129359, “Alkyl and alkoxyethyl antineoplastic phospholipids” (J Med Chem, 1996)
